From article PMC11865470 (Communications Biology, 2025)
“Also recorded” adds a separate entry of the source.

How the values were obtained:
[1] = biological target: T1, mOtop1/R554A (Mus musculus, UniProt Q80VM9, R554A); assay: patch-clamp, mOtop1 mutant; format: cell-based; conditions: for effect of mutating R554 on the compound's action on Otop1: Fig 5I, J
T1 sequence (Q80VM9 1-600 R554A): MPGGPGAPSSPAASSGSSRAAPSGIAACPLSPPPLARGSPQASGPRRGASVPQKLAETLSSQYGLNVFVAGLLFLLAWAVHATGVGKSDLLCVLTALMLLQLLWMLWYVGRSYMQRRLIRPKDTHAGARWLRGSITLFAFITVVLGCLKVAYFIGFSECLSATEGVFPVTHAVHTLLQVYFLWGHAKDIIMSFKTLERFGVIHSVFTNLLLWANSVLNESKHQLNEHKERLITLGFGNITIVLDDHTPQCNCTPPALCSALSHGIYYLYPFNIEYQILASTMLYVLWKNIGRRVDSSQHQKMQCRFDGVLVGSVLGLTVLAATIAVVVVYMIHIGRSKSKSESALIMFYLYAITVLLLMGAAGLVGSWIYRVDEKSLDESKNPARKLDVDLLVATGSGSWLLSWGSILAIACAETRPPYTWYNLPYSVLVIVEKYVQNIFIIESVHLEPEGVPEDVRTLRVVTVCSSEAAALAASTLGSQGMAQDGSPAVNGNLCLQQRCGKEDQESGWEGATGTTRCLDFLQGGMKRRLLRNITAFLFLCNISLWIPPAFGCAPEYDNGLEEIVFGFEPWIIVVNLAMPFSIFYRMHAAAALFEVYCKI

[2] = biological target: CaV2.2 (Rattus norvegicus, UniProt Q02294); assay: whole-cell patch-clamp, off-target channel, 10 μM compound; format: cell-based; conditions: for sensitivity of channel to compound: vs 0.1% DMSO
Method in brief: (§1)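 CaV channels in transfected HEK293T cells, whole-cell. Pipette (mM): 120 CsMeSO3, 2 Mg-ATP, 11 EGTA, 10 HEPES, pH 7.4. Bath (mM): 138 NaCl, 5.6 KCl, 2.6 CaCl2, 20 TEA-Cl, 5 glucose, 5 HEPES, pH 7.4. 0.1% DMSO bath applied before 10 μM test compound. Inhibition ratios compared by unpaired t-test, n = 5.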

[3] = biological target: PAC (Homo sapiens, UniProt Q9H813); assay: whole-cell patch-clamp, off-target channel, 10 μM compound; format: cell-based; conditions: vs 0.1% DMSO
Method in brief: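 PAC in transfected HEK293T cells, whole-cell. Pipette (mM): 135 CsCl, 1 MgCl2, 2 CaCl2, 10 HEPES, 5 EGTA, 4 Mg-ATP, pH 7.2. NaCl-based bath buffered with 10 mM HEPES (pH 7.3) or 5 mM Na3-citrate (pH 5.5). 0.1% DMSO bath applied before 10 μM test compound. Inhibition ratios compared by unpaired t-test, n = 5.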

[4] = biological target: CaV1.2 (Mus musculus, UniProt Q01815); assay: whole-cell patch-clamp, off-target channel, 10 μM compound; format: cell-based; conditions: for sensitivity of channel to compound: vs 0.1% DMSO
Method in brief: as §1

[5] = biological target: NaV1.3 (Rattus norvegicus, UniProt P08104); assay: whole-cell patch-clamp, off-target channel, 10 μM compound; format: cell-based; conditions: vs 0.1% DMSO
Method in brief: (§2)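 NaV channels, transiently transfected HEK293T cells, whole-cell, 16–24 h after seeding. Pipette (mM): 140 CsF, 1 EGTA, 10 NaCl, 10 HEPES, pH 7.4. Bath (mM): 140 NaCl, 5 KCl, 2 CaCl2, 1 MgCl2, 10 glucose, 10 HEPES, pH 7.4. Bath with 0.1% DMSO applied before 10 μM test compound. Inhibition ratios compared by unpaired t-test, n = 5.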

[6] = biological target: NaV1.2 (Rattus norvegicus, UniProt P04775); assay: as above; format: cell-based; conditions: vs 0.1% DMSO
Method in brief: as §2

[7] = biological target: T2, ASIC3 (Rattus norvegicus, UniProt O35240); assay: whole-cell patch-clamp, off-target channel, 10 μM compound; format: cell-based; conditions: vs 0.1% DMSO
T2 sequence (O35240 1-533): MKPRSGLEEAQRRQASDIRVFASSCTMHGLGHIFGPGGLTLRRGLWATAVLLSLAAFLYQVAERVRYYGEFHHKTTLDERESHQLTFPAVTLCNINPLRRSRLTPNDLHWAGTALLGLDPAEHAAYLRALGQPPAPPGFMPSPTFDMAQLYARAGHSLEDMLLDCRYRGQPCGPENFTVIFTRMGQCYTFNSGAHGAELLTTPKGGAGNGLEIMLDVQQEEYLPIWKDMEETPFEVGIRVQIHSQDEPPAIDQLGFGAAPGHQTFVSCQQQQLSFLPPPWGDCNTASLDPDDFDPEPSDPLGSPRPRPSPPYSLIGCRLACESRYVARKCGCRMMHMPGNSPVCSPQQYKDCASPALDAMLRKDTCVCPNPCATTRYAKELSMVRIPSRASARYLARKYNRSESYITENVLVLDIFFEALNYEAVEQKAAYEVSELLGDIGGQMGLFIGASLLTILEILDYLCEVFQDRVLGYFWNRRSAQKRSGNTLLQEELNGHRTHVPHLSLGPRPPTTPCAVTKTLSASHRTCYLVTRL
Method in brief: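 ASIC channels in transfected HEK293T cells, whole-cell. Pipette (mM): 140 CsF, 11 EGTA, 1 CaCl2, 2 TEA-Cl, 4 MgCl2, 10 HEPES, pH 7.3. NaCl-based bath with 20 mM HEPES (pH 7.4) or 20 mM MES (pH 5.5). 0.1% DMSO bath applied before 10 μM test compound. Inhibition ratios compared by unpaired t-test, n = 5.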

[8] = system: KV2.1; assay: whole-cell patch-clamp, off-target channel, 10 μM compound; format: cell-based, Mus musculus; conditions: for sensitivity of channel to compound: vs 0.1% DMSO
Method in brief: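 KV channels in transiently transfected HEK293T cells, whole-cell. Pipette (mM): 140 KCl, 2.5 MgCl2, 11 EGTA, 10 HEPES, pH 7.4. Bath (mM): 145 NaCl, 2.8 KCl, 2 CaCl2, 1 MgCl2, 10 glucose, 10 HEPES, pH 7.4. 0.1% DMSO bath applied, then 10 μM test compound. DMSO vs compound inhibition ratio compared by unpaired t-test, n = 5.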

[9] = biological target: T3, HV1 (Homo sapiens, UniProt Q96D96); assay: whole-cell patch-clamp, off-target channel, 10 μM compound; format: cell-based; conditions: vs 0.1% DMSO
T3 sequence (Q96D96 1-273): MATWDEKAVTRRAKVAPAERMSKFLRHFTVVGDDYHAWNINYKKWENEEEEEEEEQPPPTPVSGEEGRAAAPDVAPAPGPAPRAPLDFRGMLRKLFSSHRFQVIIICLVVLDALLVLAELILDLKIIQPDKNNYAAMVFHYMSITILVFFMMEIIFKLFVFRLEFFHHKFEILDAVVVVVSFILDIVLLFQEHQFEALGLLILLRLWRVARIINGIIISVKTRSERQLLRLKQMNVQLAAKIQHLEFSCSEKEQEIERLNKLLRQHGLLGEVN
Method in brief: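 HV1 in transfected HEK293T cells, whole-cell. Pipette (mM): 120 CsCl, 100 MES, pH 5.5. Bath (mM): 150 NaCl, 5 KCl, 1 MgCl2, 2 CaCl2, 10 glucose, 100 HEPES, pH 7.2. Bath with 0.1% DMSO applied before 10 μM test compound. Inhibition ratios compared by unpaired t-test, n = 5.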

Chain of CaV2.2 (Q02294 whole entry): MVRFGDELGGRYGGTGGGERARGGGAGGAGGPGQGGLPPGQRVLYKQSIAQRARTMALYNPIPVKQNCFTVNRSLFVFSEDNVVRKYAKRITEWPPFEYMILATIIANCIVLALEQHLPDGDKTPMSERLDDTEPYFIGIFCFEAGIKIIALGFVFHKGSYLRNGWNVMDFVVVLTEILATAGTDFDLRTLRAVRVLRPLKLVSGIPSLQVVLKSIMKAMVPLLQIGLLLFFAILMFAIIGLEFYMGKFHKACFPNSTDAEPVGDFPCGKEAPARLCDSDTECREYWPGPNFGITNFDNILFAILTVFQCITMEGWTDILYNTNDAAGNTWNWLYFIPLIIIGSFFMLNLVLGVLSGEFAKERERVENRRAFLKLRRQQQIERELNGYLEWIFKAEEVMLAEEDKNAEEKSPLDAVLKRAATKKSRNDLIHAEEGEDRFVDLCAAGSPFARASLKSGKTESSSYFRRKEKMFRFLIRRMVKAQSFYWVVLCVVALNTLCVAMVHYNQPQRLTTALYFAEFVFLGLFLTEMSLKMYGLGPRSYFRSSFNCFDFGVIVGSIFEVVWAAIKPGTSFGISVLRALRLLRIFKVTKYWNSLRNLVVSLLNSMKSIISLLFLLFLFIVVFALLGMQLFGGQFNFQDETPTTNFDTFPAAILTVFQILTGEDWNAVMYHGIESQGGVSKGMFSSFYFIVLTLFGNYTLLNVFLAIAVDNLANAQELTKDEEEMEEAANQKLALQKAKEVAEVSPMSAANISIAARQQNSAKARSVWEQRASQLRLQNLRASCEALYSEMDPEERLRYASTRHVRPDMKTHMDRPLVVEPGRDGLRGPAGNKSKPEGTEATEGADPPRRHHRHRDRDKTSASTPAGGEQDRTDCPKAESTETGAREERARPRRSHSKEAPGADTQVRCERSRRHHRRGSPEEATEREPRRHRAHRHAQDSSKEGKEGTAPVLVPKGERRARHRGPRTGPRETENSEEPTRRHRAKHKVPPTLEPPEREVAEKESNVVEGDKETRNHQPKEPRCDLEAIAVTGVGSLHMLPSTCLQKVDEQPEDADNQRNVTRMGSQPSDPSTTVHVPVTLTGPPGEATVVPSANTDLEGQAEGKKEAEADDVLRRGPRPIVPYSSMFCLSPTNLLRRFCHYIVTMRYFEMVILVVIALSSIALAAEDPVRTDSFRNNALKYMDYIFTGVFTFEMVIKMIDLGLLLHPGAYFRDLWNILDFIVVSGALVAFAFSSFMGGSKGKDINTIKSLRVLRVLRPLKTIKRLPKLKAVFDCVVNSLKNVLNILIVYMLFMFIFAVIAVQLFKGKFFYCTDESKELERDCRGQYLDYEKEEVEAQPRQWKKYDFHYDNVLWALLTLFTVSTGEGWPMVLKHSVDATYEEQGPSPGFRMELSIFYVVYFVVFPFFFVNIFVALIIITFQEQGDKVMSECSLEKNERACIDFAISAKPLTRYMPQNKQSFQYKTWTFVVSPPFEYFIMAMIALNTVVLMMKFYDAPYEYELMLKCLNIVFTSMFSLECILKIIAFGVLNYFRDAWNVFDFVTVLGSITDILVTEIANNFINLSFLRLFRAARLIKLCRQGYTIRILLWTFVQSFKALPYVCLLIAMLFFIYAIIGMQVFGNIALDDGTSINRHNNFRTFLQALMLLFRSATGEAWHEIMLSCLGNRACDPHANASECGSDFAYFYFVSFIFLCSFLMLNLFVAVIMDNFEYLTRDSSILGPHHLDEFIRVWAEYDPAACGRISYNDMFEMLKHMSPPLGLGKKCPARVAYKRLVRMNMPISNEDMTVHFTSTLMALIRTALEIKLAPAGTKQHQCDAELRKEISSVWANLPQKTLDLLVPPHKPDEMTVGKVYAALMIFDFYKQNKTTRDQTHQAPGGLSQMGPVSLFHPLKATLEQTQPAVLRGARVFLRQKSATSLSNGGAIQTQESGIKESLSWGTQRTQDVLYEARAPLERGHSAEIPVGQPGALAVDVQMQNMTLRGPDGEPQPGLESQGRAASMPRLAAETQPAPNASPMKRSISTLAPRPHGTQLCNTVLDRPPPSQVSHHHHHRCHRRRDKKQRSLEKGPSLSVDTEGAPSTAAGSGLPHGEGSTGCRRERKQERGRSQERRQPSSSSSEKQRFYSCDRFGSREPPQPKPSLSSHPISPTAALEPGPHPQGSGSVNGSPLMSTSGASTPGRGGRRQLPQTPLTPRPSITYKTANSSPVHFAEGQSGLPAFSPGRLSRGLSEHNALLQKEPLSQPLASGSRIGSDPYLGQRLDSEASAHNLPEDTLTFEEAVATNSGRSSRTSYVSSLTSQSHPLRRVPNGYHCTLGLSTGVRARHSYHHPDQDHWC
Chain of NaV1.2 (P04775 whole entry): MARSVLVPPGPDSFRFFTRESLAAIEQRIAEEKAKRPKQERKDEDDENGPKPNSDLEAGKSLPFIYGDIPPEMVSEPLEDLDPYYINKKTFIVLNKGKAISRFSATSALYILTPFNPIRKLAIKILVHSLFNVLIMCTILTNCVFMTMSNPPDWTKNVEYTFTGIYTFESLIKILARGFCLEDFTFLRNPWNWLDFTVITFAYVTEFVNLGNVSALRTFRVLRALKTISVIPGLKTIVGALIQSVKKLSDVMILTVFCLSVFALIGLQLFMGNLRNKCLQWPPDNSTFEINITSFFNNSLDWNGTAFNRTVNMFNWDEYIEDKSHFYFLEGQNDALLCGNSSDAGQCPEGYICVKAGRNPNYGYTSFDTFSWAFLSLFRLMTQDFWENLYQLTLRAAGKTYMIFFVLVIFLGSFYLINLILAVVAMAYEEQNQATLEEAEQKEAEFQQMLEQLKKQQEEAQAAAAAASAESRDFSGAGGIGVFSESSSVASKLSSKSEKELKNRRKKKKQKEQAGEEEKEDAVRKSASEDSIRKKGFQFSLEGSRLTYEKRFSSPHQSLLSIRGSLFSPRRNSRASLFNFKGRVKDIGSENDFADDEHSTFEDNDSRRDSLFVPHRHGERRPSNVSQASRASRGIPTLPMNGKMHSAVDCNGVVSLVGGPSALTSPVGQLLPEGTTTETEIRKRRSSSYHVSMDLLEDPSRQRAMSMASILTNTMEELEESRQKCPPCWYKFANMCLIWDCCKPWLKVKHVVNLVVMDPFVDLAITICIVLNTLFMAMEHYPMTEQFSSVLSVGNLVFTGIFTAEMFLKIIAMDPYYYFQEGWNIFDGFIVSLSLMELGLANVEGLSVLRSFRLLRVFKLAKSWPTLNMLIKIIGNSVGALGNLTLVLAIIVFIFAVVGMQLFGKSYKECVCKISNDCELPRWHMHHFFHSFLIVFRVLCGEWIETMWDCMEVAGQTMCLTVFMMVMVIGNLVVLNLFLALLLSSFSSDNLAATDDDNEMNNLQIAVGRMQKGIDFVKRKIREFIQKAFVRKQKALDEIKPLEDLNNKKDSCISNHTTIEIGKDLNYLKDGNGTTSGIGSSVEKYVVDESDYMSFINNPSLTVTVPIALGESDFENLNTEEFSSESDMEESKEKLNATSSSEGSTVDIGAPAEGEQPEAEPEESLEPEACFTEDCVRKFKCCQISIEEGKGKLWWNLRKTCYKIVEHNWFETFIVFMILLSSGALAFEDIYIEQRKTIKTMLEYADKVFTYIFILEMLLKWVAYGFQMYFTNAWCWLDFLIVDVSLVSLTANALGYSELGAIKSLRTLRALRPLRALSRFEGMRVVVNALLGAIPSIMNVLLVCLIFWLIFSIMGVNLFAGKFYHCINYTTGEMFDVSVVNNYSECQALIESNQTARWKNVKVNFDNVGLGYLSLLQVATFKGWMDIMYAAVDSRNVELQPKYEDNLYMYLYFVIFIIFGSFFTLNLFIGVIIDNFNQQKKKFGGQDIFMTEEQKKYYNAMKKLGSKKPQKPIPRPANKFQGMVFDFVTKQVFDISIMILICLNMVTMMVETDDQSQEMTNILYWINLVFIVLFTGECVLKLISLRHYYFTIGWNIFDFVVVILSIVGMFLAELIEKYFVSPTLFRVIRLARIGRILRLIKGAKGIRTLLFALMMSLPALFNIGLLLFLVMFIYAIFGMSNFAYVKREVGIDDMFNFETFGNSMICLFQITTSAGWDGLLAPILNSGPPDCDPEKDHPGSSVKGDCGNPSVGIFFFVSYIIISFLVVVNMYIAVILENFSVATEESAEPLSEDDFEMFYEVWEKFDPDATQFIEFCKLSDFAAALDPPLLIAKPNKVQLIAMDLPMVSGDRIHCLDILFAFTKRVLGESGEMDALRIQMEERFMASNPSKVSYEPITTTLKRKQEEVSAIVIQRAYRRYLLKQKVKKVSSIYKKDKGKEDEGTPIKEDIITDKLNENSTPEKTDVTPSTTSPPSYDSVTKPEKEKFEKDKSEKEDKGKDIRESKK
Chain of PAC (Q9H813 whole entry): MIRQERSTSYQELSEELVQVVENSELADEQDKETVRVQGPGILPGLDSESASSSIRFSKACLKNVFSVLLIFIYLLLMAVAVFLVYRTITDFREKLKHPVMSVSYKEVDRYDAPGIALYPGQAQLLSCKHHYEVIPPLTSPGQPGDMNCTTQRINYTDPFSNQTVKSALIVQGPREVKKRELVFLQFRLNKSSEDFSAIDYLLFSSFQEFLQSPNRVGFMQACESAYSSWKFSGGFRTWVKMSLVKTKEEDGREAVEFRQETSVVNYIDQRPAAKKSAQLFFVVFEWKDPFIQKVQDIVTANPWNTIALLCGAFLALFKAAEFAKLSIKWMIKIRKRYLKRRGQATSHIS

Row | Structure (SMILES) | effect of mutating R554 on the compound's action on Otop1 [1] | sensitivity of channel to compound [2] | sensitivity of channel to compound [3] | inhibition ratio [4] | sensitivity of channel to compound [5] | sensitivity of channel to compound [6] | sensitivity of channel to compound [7] | sensitivity of channel to compound [8] | sensitivity of channel to compound [9] | response of mutant to MFaN ([1]; 10 μM, pH 5.5) | response of mutant to MFaN ([1]; pHs of 4.5, 5.0, and 6.0) | inhibition ratio [2] | sensitivity of channel to compound [4] | inhibition ratio [8]
1 | CC(C)c1noc2ncc(C(=O)c3ccccc3O)cc12 [HIMOP, (2-hydroxyphenyl)-(3-propan-2-yl-5-isoxazolo[5,4-b]pyridinyl)methanone] | did not affect | completely resistant | completely resistant | 15.6% | completely resistant | completely resistant | completely resistant | completely resistant | completely resistant | – | – | – | – | –
2 | Cc1ccc(C(=O)Nc2ccc3ccccc3c2)o1 [MFaN, 5-methyl-N-2-naphthyl-2-furamide] | – | – | completely resistant | – | completely resistant | completely resistant | completely resistant | – | completely resistant | entirely unresponsive; also recorded: completely abolished | completely unresponsive | 7.9% | completely resistant | 20.0%
3 | Cc1cc(NC(=O)c2ccc(Br)o2)ccc1NC(=O)c1ccco1 [B2FAMP, 5-Bromo-N-[4-(2-furoylamino)-3-methylphenyl]-2-furamide] | only partially reduced | completely resistant | completely resistant | – | completely resistant | completely resistant | completely resistant | completely resistant | completely resistant | – | – | – | completely resistant | –
